≈ marks a conversion by molar mass, not a printed value.
Legend:
[1] = test system: Staphylococcus aureus USA400; assay: MIC determination; assay type: cell-based; conditions: USA400, read-out: MIC USA400
[2] = test system: S. aureus UAMS-1 biofilms; assay: Disruption of established biofilms; assay type: cell-based, Staphylococcus aureus; conditions: UAMS-1, at 6.25 μM
[3] = test system: Staphylococcus aureus USA300; assay: MIC determination; assay type: cell-based; conditions: USA300, read-out: MIC SA
[4] = test system: Staphylococcus aureus Mu50; assay: MIC determination; assay type: cell-based; conditions: MU50, read-out: MIC Mu50
[5] = test system: S. aureus USA200 biofilms; assay: Disruption of established 24 h biofilms; assay type: cell-based, Staphylococcus aureus; conditions: USA200, at 6.25 μM
[6] = test system: S. aureus USA300 biofilms; assay: Inhibition of biofilm formation; assay type: cell-based, Staphylococcus aureus; conditions: USA300, between 3.1 and 12.5 μM
[7] = test system: S. aureus USA400 biofilms; assay: Disruption of established 24 h biofilms; assay type: cell-based, Staphylococcus aureus
[8] = test system: S. aureus USA400 biofilms; assay: Inhibition of biofilm formation; assay type: cell-based, Staphylococcus aureus; conditions: USA400, all tested concentrations from 1.56 to 12.5 μM
[9] = test system: Staphylococcus aureus UAMS-1; assay: MIC determination; assay type: cell-based; conditions: UAMS1, read-out: MIC UAMS-1
biofilm = conditions: lower concentrations ineffective; cited from earlier work
[10] = test system: Staphylococcus aureus USA200; assay: MIC determination; assay type: cell-based; conditions: USA200, read-out: MIC USA200
[11] = test system: Pseudomonas aeruginosa PAO1; assay: MIC determination; assay type: cell-based; conditions: PAO1, read-out: MIC PA
[12] = test system: S. aureus USA300 biofilms; assay: Disruption of established 24 h biofilms; assay type: cell-based, Staphylococcus aureus; conditions: USA300 24 h biofilm
How it was run: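 USA300 from log phase was grown in wells for 24 h at 37°C to form biofilms, then washed with saline. The 10X test compound, alone or with daptomycin or vancomycin, was added with fresh TSB for another 24 h at 37°C. In combinations the test compound ran 1.56-0.20 µM and the antibiotic 6.25-0.78 µM. Daptomycin medium had 2 mM Ca2+. Wells got fresh TSB plus XTT for 2 h at 37°C, then A450 was read as % of untreated biofilm.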

Klebsiella pneumoniae = assay: MIC determination; assay type: cell-based; conditions: K. pneumoniae

Row | Structure (SMILES) | MIC [1] [µM] | established biofilms disrupted [2] | MIC [3] [µM] | MIC [4] [µM] | established biofilms disrupted [5] [%] | inhibition of biofilm growth [6] [%] | concentration disrupting established biofilms [7] [µM] | inhibition of biofilm formation [8] [%] | MIC [9] [µM] | concentration with anti-biofilm activity (biofilm) [mg/mL] | MIC [10] [µM] | MIC [11] [µM] | biofilm disruption alone ([12]; 3.1 μM vancomycin by itself) | biofilm disruption by combination ([12]; 3.1 μM vancomycin with 0.20 μM C14-RRR) | MIC KP (Klebsiella pneumoniae) [µM]
1 | CCCCCCCCCC(=O)N[C@@H](Cc1c[nH]c2ccccc12)C(=O)N[C@H](CC(N)=O)C(=O)N[C@@H](CC(=O)O)C(=O)N[C@@H]1C(=O)NCC(=O)N[C@@H](CCCN)C(=O)N[C@@H](CC(=O)O)C(=O)N[C@H](C)C(=O)N[C@@H](CC(=O)O)C(=O)NCC(=O)N[C@H](CO)C(=O)N[C@@H]([C@H](C)CC(=O)O)C(=O)N[C@@H](CC(=O)c2ccccc2N)C(=O)O[C@@H]1C [Daptomycin] | 0.78 (≈ 1.26 µg/mL) | ~ 70% | 0.78 (≈ 1.26 µg/mL) | 3.1 (≈ 5.02 µg/mL) | 80 | 80 | 6.2 to 12.5 | 100 | > 12.5 | 5 | 0.78 (≈ 1.26 µg/mL) |  |  |  | 
2 | CN[C@H](CC(C)C)C(=O)N[C@H]1C(=O)N[C@@H](CC(N)=O)C(=O)N[C@H]2C(=O)N[C@H]3C(=O)N[C@H](C(=O)N[C@H](C(=O)O)c4cc(O)cc(O)c4-c4cc3ccc4O)[C@H](O)c3ccc(c(Cl)c3)Oc3cc2cc(c3O[C@@H]2O[C@H](CO)[C@@H](O)[C@H](O)[C@H]2O[C@H]2C[C@](C)(N)[C@H](O)[C@H](C)O2)Oc2ccc(cc2Cl)[C@H]1O [Vancomycin] | 0.78 (≈ 1.13 µg/mL) | ~ 70% | 0.78 (≈ 1.13 µg/mL) | 1.56 (≈ 2.26 µg/mL) | 80 | 80 | 6.2 to 12.5 | 100 | > 12.5 |  | 0.35 (≈ 0.507 µg/mL) | > 25 | unable to completely disrupt the biofilm | disrupt nearly all the biofilms | > 25
